# HGIII-sPLA2 inh: Blocks human group III sPLA2 activity. inhibition, % at 12.2 µM. 370,000 compounds, 0.56% hits. Q9NZ20. QFRET BODIPY PC-A2 liposome hydrolysis, fluorescence;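 active = inhibition above mean plus 3 SD of compounds lying within the high and low control bounds, cut at about 19% in these data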
# PLCb3 inh: inhibitors of human phospholipase C beta3; Q01970; Purified PLC-beta3, fluorogenic substrate, fluorescence; inhibition, % at 12.2 µM; 370,000 compounds, 0.18% hits; AID 720704; in the data active = inhibition above about 11%
# PLCg1 inh: PLC-gamma1 (human) inhibition, primary screen; purified PLC-gamma1, fluorogenic substrate, fluorescence; inhibition, % at 12.2 µM; P19174; 370,000 compounds, 0.84% hits; in the data active = inhibition above about 9.5%
# TbMetRS inhib: blocks T. brucei methionyl-tRNA synthetase activity | purified T. brucei MetRS, ATP depletion, Kinase-Glo luminescence | 360,000 compounds, 0.4% hits | inhibition, % at 11.9 µM;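 active = inhibition above a per-plate cutoff of the control wells' mean inhibition plus 3 SD, cut at about 5.5% in these data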
#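 assay system = parasite MetRS enzyme | timing = 15 min preincubation, 2 h reaction, all 25 °C | evaluation = percent inhibition relative to median high and low control wells | medium = HEPES buffer containing pyrophosphatase, BSA, spermine, DTT | compound = single dose, 11.9 µM final nominal, 0.9% final DMSO | detection = Kinase-Glo luminescence, ATP depletion format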
# sPLA2 confirm: human GIII-sPLA2 inhibition, confirmation; shares compounds with HGIII-sPLA2 inh; recombinant hGIII-sPLA2, BODIPY PC-A2 QFRET fluorescence; inhibition, % at 12.2 µM; 2,000 compounds, 34% hits;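 active = mean inhibition across triplicates above the hit cutoff set in the earlier primary screen, cut at about 19% in these data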
# 535nm interf: 535nm fluorescence interference, HGIII-sPLA2 counter-screen. BODIPY FL product fluorescence interference, QFRET. shares compounds with HGIII-sPLA2 inh. 2,000 compounds, 8.5% hits. inhibition, % at 12.2 µM;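 active = average inhibition above the solvent-only control mean plus 3 SD, cut at about 6% in these data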
# 535nm interf DR: counter-screen for HGIII-sPLA2 inhibitors: 535nm fluorescence interference, dose response. shares compounds with HGIII-sPLA2 inh. BODIPY FL product fluorescence interference, cell-free. IC50, µM. 240 tested, under 10 active;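 active = IC50 at or below 10 µM; inactive = IC50 above 10 µM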
# Numbers stand for hits; - = inactive; . = no result given. In the library only some 1.9% were active in any assay of this set; here they are far more common.
SMILES,HGIII-sPLA2 inh,PLCb3 inh,PLCg1 inh,TbMetRS inhib,sPLA2 confirm,535nm interf,others
CCCCC(=O)NC(c1ccco1)c1cc(Cl)c2cccnc2c1O (stereo not given),23,-,-,-,-,-,
Cc1c(O)c2c(=O)n(-c3ccccc3)c(-c3ccccc3)cc2oc1=O,20,-,-,-,-,-,
O=C(CN1C(=O)S/C(=C\c2ccccc2)C1=O)NNC(=O)c1ccccc1O,23,-,-,-,-,-,
Cc1ccc(N2CCOCC2)c2c1C(=O)c1ccccc1C2=O,25,-,-,-,29,-,535nm interf DR=-
COc1ccc(OCC(O)CNS(=O)(=O)c2ccc(NC(C)=O)cc2)cc1 (stereo not given),-,-,-,-,.,.,
COC(=O)[C@]12C[C@H](CC(=O)N3CCC(c4ccccc4)CC3)C(=O)N(Cc3ccc4c(c3)OCO4)C1=C[C@H](C(C)(C)C)O[C@@H]2C,-,-,-,.,.,.,
COc1cc(-c2cc(=O)c3c(O)c(OC)c(OC)c(O)c3o2)ccc1O,-,-,-,-,.,.,
COc1ccc(C2CC(=O)C(c3ccc(F)cc3)=CN2Cc2ccccc2)cc1 (stereo not given),-,-,-,.,.,.,
COc1ccc(NC(=O)N2CCCCC2c2cccnc2)cc1 (stereo not given),22,-,-,-,-,-,
COc1ccccc1CNc1ccc([N+](=O)[O-])cc1C,-,-,-,-,.,.,
CN(C)c1ccc(NC(=O)Nc2ccc3c(c2)nnn3C)cc1,19.2,-,-,-,-,-,
COc1ccc(OCc2nnc(SCc3ccc(C(=O)O)cc3)o2)cc1,-,-,-,-,.,.,
COC(=O)C1CN(Cc2ccc(F)cc2)CCS(=O)(=O)N1Cc1ccccc1 (stereo not given),-,-,-,.,.,.,
N#C/C(=C\c1ccc2c(c1)OCCO2)C(=O)NC1CCCCC1,24,-,-,-,-,-,
CS/C(N)=N/N=C/c1cc(Br)cc(Br)c1O,38.0,-,-,-,34.0,6.8,
CCCCC(=O)NC(c1ccccc1Cl)c1ccc2cccnc2c1O (stereo not given),28,-,-,-,25,-,
Cc1cc(N2CCOc3ccccc32)nc2ccccc12,-,-,-,.,.,.,
CCOc1ccc2c(c1)c(N=Nc1cccc(C(=O)O)c1)c(O)n2C,-,-,-,-,.,.,
CCN(CCCCCN(C)C)Cc1cc2ccccc2o1,20.8,-,-,-,-,-,
Oc1c(N=Nc2ccccn2)ccc2ccccc12,22,-,-,-,54,13,
O=C(CCN1C(=O)/C(=C\c2ccccc2)SC1=S)NNC(=O)c1ccccc1O,25,-,-,-,-,-,
COc1ccc(C(=O)Nc2nc3ccccc3[nH]2)cc1S(=O)(=O)N1CCCC1,-,-,-,-,.,.,
COc1ccc(/C=C2\SC(=O)N(CC(=O)NCCC(C)C)C2=O)cc1OC,-,-,-,-,.,.,
COc1ccccc1C(=O)NC1CCCCN(Cc2cccc(Cl)c2)C1=O (stereo not given),-,-,-,.,.,.,
COc1cc(CNCCN(C)C)c(Br)cc1OCC(=O)NCc1ccccc1,22,-,-,-,-,-,
SMILES,HGIII-sPLA2 inh,PLCb3 inh,PLCg1 inh,TbMetRS inhib,sPLA2 confirm,535nm interf,others
CN1CCCCC(NC(=O)C2CCCCC2)C1=O (stereo not given),-,-,-,.,.,.,
COC(=O)c1ccc(N=NN2CCOCC2)cc1,-,-,-,-,.,.,
Cc1ccc(CNC(=O)OC(C)(C)C)c(/C=C/S(=O)(=O)NCc2ccc(F)cc2)c1,-,-,-,.,.,.,
Brc1ccc(-c2nnc3sc(CNC4CCCC4)cn23)cc1,-,-,-,-,.,.,
OCCNC(=S)NCCc1ccccc1,20,-,-,-,-,-,
COC(=O)CCn1[nH]c(=O)c2ccccc2c1=O,24.4,-,-,-,-,-,
COc1ccccc1NC1=NCC(=O)N1Cc1ccccc1,-,-,-,-,.,.,
CCOC(=O)c1c(CSC(=N)N)n(-c2ccccc2)c2cc(Br)c(OC(C)=O)cc12,44,-,-,-,35,-,535nm interf DR=-

# From PubChem
